Measurements: ChEMBL document CHEMBL4364301 (Eur J Med Chem, 2019)

Columns and labels:
Type in all cases: functional
[1] = tested on: VCaP; assay: Antiproliferative activity against human VCaP cells assessed as T/C value at 3.2 x 10^-3 uM incubated for 96 hrs by propidium iodide based 2D monolayer assay
How it was run: (§1)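 VCaP cells in RPMI 1640 with 10% FCS at 37 °C, 5% CO2, seeded 4,000–20,000 cells/well and left 24 h before dosing. Compounds from DMSO stocks were diluted in half-log steps in medium, 10 concentrations 0.0032–100 μM, triplicate wells, max 0.3% DMSO. After 96 h, cells were washed, stained with 7 μg/ml propidium iodide plus 0.1% Triton X-100 for 1–2 h at room temperature, and fluorescence read at ex 530/em 620 nm.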

[2] = tested on: CWR22R; assay: Antiproliferative activity against human 22Rv1 cells assessed as T/C value at 1 uM incubated for 96 hrs by propidium iodide based 2D monolayer assay
How it was run: (§2)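 Cells were kept in RPMI 1640 with 25 mM HEPES, 10% FCS and gentamicin at 37 °C under 5% CO2, and plated at 4,000-20,000 cells/well. After 24 h recovery, compound in medium or medium alone (control wells) was added at 10 half-log concentrations from 0.0032 to 100 µM, in triplicate, with at most 0.3% DMSO. After 96 h, wells were PBS-washed, stained with 7 µg/ml PI and 0.1% Triton X-100, and fluorescence read at 530/620 nm. IC50 came from a 4-parameter fit, geometric mean.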

[3] = tested on: DU-145; assay: Antiproliferative activity against human DU145 cells assessed as T/C value at 1 x 10^2 uM incubated for 96 hrs by propidium iodide based 2D monolayer assay; how it was run: as §2
[4] = tested on: CWR22R; assay: Antiproliferative activity against human 22Rv1 cells assessed as T/C value at 1 x 10^2 uM incubated for 96 hrs by propidium iodide based 2D monolayer assay; how it was run: as §2
[5] = tested on: VCaP; assay: Antiproliferative activity against human VCaP cells assessed as T/C value at 1 uM incubated for 96 hrs by propidium iodide based 2D monolayer assay; how it was run: as §2
[6] = tested on: VCaP; assay: Antiproliferative activity against human VCaP cells assessed as T/C value at 1 x 10^1 uM incubated for 96 hrs by propidium iodide based 2D monolayer assay; how it was run: as §2
[7] = tested on: DU-145; assay: Antiproliferative activity against human DU145 cells assessed as T/C value at 1 x 10^-2 uM incubated for 96 hrs by propidium iodide based 2D monolayer assay
How it was run: as §2, with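 “After” for “Cells were kept in RPMI 1640 with 25 mM HEPES, 10% FCS and gentamicin at 37 °C under 5% CO2, and plated at 4,000-20,000 cells/well. After”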

[8] = tested on: LNCaP; assay: Antiproliferative activity against human LNCAP cells assessed as T/C value at 3.2 uM incubated for 96 hrs by propidium iodide based 2D monolayer assay; how it was run: as §2
[9] = tested on: LNCaP; assay: Antiproliferative activity against human LNCAP cells assessed as T/C value at 1 x 10^2 uM incubated for 96 hrs by propidium iodide based 2D monolayer assay; how it was run: as §2
[10] = tested on: VCaP; assay: Antiproliferative activity against human VCaP cells assessed as T/C value at 3.2 x 10^-1 uM incubated for 96 hrs by propidium iodide based 2D monolayer assay; how it was run: as §1
[11] = tested on: LNCaP; assay: Antiproliferative activity against human LNCAP cells assessed as T/C value at 3.2 x 10^-2 uM incubated for 96 hrs by propidium iodide based 2D monolayer assay; how it was run: as §2
[12] = tested on: VCaP; assay: Antiproliferative activity against human VCaP cells assessed as T/C value at 3.2 uM incubated for 96 hrs by propidium iodide based 2D monolayer assay; how it was run: as §2
[13] = tested on: DU-145; assay: Antiproliferative activity against human DU145 cells assessed as T/C value at 3.2 x 10^1 uM incubated for 96 hrs by propidium iodide based 2D monolayer assay; how it was run: as §2
[14] = tested on: DU-145; assay: Antiproliferative activity against human DU145 cells assessed as T/C value at 3.2 x 10^-3 uM incubated for 96 hrs by propidium iodide based 2D monolayer assay
How it was run: as §2, with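 “After” for “Cells were kept in RPMI 1640 with 25 mM HEPES, 10% FCS and gentamicin at 37 °C under 5% CO2, and plated at 4,000-20,000 cells/well. After”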

[15] = tested on: DU-145; assay: Antiproliferative activity against human DU145 cells assessed as reduction in cell growth incubated for 96 hrs by propidium iodide based 2D monolayer assay; settings: DU-145, 96 h
How it was run: as §2, with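 “After” for “Cells were kept in RPMI 1640 with 25 mM HEPES, 10% FCS and gentamicin at 37 °C under 5% CO2, and plated at 4,000-20,000 cells/well. After”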

[16] = tested on: VCaP; assay: Antiproliferative activity against human VCaP cells assessed as reduction in cell growth incubated for 96 hrs by propidium iodide based 2D monolayer assay; how it was run: as §1
[17] = tested on: LNCaP; assay: Antiproliferative activity against human LNCAP cells assessed as T/C value at 3.2 x 10^-1 uM incubated for 96 hrs by propidium iodide based 2D monolayer assay; how it was run: as §2
[18] = tested on: CWR22R; assay: Antiproliferative activity against human 22Rv1 cells assessed as reduction in cell growth incubated for 96 hrs by propidium iodide based 2D monolayer assay; settings: 22Rv1, 96 h
How it was run: as §2, with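 “After” for “Cells were kept in RPMI 1640 with 25 mM HEPES, 10% FCS and gentamicin at 37 °C under 5% CO2, and plated at 4,000-20,000 cells/well. After”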

[19] = tested on: CWR22R; assay: Antiproliferative activity against human 22Rv1 cells assessed as T/C value at 1 x 10^-2 uM incubated for 96 hrs by propidium iodide based 2D monolayer assay; how it was run: as §2
[20] = tested on: LNCaP; assay: Antiproliferative activity against human LNCAP cells assessed as T/C value at 1 uM incubated for 96 hrs by propidium iodide based 2D monolayer assay; how it was run: as §2
[21] = tested on: CWR22R; assay: Antiproliferative activity against human 22Rv1 cells assessed as T/C value at 3.2 x 10^-2 uM incubated for 96 hrs by propidium iodide based 2D monolayer assay; how it was run: as §2
[22] = tested on: CWR22R; assay: Antiproliferative activity against human 22Rv1 cells assessed as T/C value at 3.2 uM incubated for 96 hrs by propidium iodide based 2D monolayer assay; how it was run: as §2
[23] = tested on: LNCaP; assay: Antiproliferative activity against human LNCAP cells assessed as T/C value at 1 x 10^1 uM incubated for 96 hrs by propidium iodide based 2D monolayer assay; how it was run: as §2
[24] = tested on: CWR22R; assay: Antiproliferative activity against human 22Rv1 cells assessed as T/C value at 3.2 x 10^1 uM incubated for 96 hrs by propidium iodide based 2D monolayer assay; how it was run: as §2
[25] = tested on: LNCaP; assay: Antiproliferative activity against human LNCAP cells assessed as T/C value at 1 x 10^-2 uM incubated for 96 hrs by propidium iodide based 2D monolayer assay; how it was run: as §2
[26] = tested on: CWR22R; assay: Antiproliferative activity against human 22Rv1 cells assessed as T/C value at 1 x 10^1 uM incubated for 96 hrs by propidium iodide based 2D monolayer assay; how it was run: as §2
[27] = tested on: DU-145; assay: Antiproliferative activity against human DU145 cells assessed as T/C value at 3.2 x 10^-2 uM incubated for 96 hrs by propidium iodide based 2D monolayer assay
How it was run: as §2, with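 “After” for “Cells were kept in RPMI 1640 with 25 mM HEPES, 10% FCS and gentamicin at 37 °C under 5% CO2, and plated at 4,000-20,000 cells/well. After”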

[28] = tested on: CWR22R; assay: Antiproliferative activity against human 22Rv1 cells assessed as T/C value at 3.2 x 10^-1 uM incubated for 96 hrs by propidium iodide based 2D monolayer assay; how it was run: as §2
[29] = tested on: VCaP; assay: Antiproliferative activity against human VCaP cells assessed as T/C value at 1 x 10^-1 uM incubated for 96 hrs by propidium iodide based 2D monolayer assay; how it was run: as §2
[30] = tested on: VCaP; assay: Antiproliferative activity against human VCaP cells assessed as T/C value at 1 x 10^-2 uM incubated for 96 hrs by propidium iodide based 2D monolayer assay; how it was run: as §2
[31] = tested on: LNCaP; assay: Antiproliferative activity against human LNCAP cells assessed as T/C value at 3.2 x 10^-3 uM incubated for 96 hrs by propidium iodide based 2D monolayer assay; how it was run: as §2
[32] = tested on: DU-145; assay: Antiproliferative activity against human DU145 cells assessed as T/C value at 1 uM incubated for 96 hrs by propidium iodide based 2D monolayer assay
How it was run: as §2, with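 “After” for “Cells were kept in RPMI 1640 with 25 mM HEPES, 10% FCS and gentamicin at 37 °C under 5% CO2, and plated at 4,000-20,000 cells/well. After”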

SMILES	T/C [1]	T/C [2]	T/C [3]	T/C [4]	T/C [5]	T/C [6]	T/C [7]	T/C [8]	T/C [9]	T/C [10]	T/C [11]	T/C [12]	T/C [13]	T/C [14]	IC50 [15]	IC70 [15]	IC50 [16]	IC70 [16]	T/C [17]	IC50 [18]	further results
CC(O)(COc1ccc(S(F)(F)(F)(F)F)cc1)C(=O)Nc1cc(C(F)(F)F)cc(C(F)(F)F)c1 (racemic)	105%	109%	1%	4%	98%	21%	104%	15%	1%	91%	99%	30%	6%	103%	6.5 µM	7.99 µM	2.4 µM	3.22 µM	97%	3.2 µM	IC70 [18]: 4.07 µM; T/C [19]: 106%; T/C [20]: 89%; T/C [21]: 105%; T/C [22]: 52%; T/C [23]: 8%; T/C [24]: 7%; T/C [25]: 92%; T/C [26]: 13%; T/C [27]: 106%; T/C [28]: 110%; T/C [29]: 107%; T/C [30]: 102%; T/C [31]: 92%; T/C [32]: 117%
CC(O)(COc1cc(C(F)(F)F)cc(C(F)(F)F)c1)C(=O)Nc1cccc(S(F)(F)(F)(F)F)c1 (racemic)	97%	102%	0%	2%	94%	37%	104%	17%	2%	91%	74%	33%	5%	107%	9.3 µM	9.59 µM	2.8 µM	3.24 µM	67%	6.5 µM	IC70 [18]: 7.75 µM; T/C [19]: 105%; T/C [20]: 101%; T/C [21]: 110%; T/C [22]: 102%; T/C [23]: 2%; T/C [24]: 4%; T/C [25]: 96%; T/C [26]: 13%; T/C [27]: 114%; T/C [28]: 105%; T/C [29]: 78%; T/C [30]: 87%; T/C [31]: 89%; T/C [32]: 123%
